As usually defined, the pIC50 is the negative decadic logarithm of the IC50, by convention in mol/L.

pIC50: −log10 of the molar value. Active and inactive are the calls of the source. No cut-off for these calls is given here.

For data set [1], the system named is A549. The data set can be described thus: Antimigratory activity in human A549 cells assessed as reduction in wound healing at cytotoxic IC50 concentration after 24 to 48 hrs by phase contrast microscopy. In kind it is functional, cell-based. Summed up:
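A549 cells (5×10^5/well) grown 24 h to confluent monolayer, scratched with sterile 200 µL pipette tip, washed twice with PBS. Medium with compound at its IC50 added; untreated wells as control. Wound closure photographed by phase contrast microscopy at 0, 24 and 48 h in three or more random fields.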

Data set [2] is described as follows: Selectivity index, ratio of IC50 for HEK293T cells to IC50 for human PC3 cells. It counts as toxicity. The conditions noted are these: HEK293T cells versus PC3 cells, read-out: Ratio IC50.
Data set [3] deals with A549. The data set can be described thus: Cytotoxicity against human A549 cells assessed as cell growth inhibition after 48 hrs by MTT assay. In kind it is functional, cell-based. The conditions noted are these: A549, 48 h.
The next data set relates to HeLa. The data set can be described thus: Cytotoxicity against human HeLa cells assessed as cell growth inhibition after 48 hrs by MTT assay. In kind it is functional, cell-based. For orientation: Tetrazolium assays rely on reduction of a dye to a coloured formazan, in cell work by metabolically active cells.
The nature of data set [4]: Selectivity index, ratio of IC50 for HEK293T cells to IC50 for human HT1080 cells. In kind it is toxicity. The conditions noted are these: HEK293T cells versus HT1080 cells, read-out: Ratio IC50.
The subject of data set [5] is A549. The data set can be described thus: Induction of apoptosis in human A549 cells assessed as formation of shrinked nuclei at cytotoxic IC50 concentration after 24 hrs by Hoechst 33242-staining based fluorescent microscopy. It counts as functional, cell-based. Summed up: (§1)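 A549 cells (5×10^4/well) adhered 24 h on coverslips, exposed 24 h to IC50 concentration, fixed 10 min in 4% paraformaldehyde at 4 °C, stained with Hoechst 33242 (5 µg/mL) 30 min at room temperature. Nuclear morphology examined by fluorescence microscopy (ex 350/em 460 nm, 40x).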

Another data set relates to PC-3. The data set can be described thus: Cytotoxicity against human PC3 cells assessed as cell growth inhibition after 48 hrs by MTT assay. In kind it is functional, cell-based. The conditions noted are these: PC-3, 48 h.
For another data set, the system named is MDA-MB-231. The data set can be described thus: Cytotoxicity against human MDA-MB-231 cells assessed as cell growth inhibition after 48 hrs by MTT assay. The conditions noted are these: MDA-MB-231, 48 h. In kind it is functional, cell-based.
Another data set deals with HT-1080. Put plainly: Cytotoxicity against human HT1080 cells assessed as cell growth inhibition after 48 hrs by MTT assay. It counts as functional, cell-based. The conditions noted are these: HT-1080, 48 h.
The subject of data set [6] is A549. The data set can be described thus: Induction of ROS production in human A549 cells at cytotoxic IC50 concentration after 24 hrs by DCFH-DA-dye based fluorescent microscopy. It counts as functional, cell-based.
Data set [7] has as its system A549. The data set can be described thus: Induction of apoptosis in human A549 cells assessed as necrotic cells at cytotoxic IC50 concentration after 24 hrs by Annexin V-FITC/propidium iodide dual staining based flow cytometry (reference value: 3.7%). It counts as functional. In general terms: A flow cytometer gives signals particle by particle.
Data set [8] is described as follows: Selectivity index, ratio of IC50 for HEK293T cells to IC50 for human MDA-MB-231 cells. It counts as toxicity. The conditions noted are these: HEK293T cells versus MDA-MB-231 cells, read-out: Ratio IC50.
Data set [9] deals with A549. The data set can be described thus: Induction of apoptosis in human A549 cells assessed as loss of mitochondrial membrane potential at cytotoxic IC50 concentration after 24 hrs by rhodamine-123 dye based spectrofluorometery relative to control. In kind it is functional. The method, boiled down: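 A549 cells (5×10^5 cells/mL) adhered overnight, treated 24 h at IC50 concentration, trypsinised, washed and stained with rhodamine-123 (10 µg/mL) in PBS 30 min at room temperature. After two PBS washes, fluorescence measured by spectrofluorometer versus DMSO control; mean ± SD of three independent experiments.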

The test system of data set [10] is A549. Put plainly: Induction of apoptosis in human A549 cells assessed as early apoptotic cells at cytotoxic IC50 concentration after 24 hrs by Annexin V-FITC/propidium iodide dual staining based flow cyclometry (reference value: 9.8%). In kind it is functional.
A further data set concerns HEK-293T. Put plainly: Cytotoxicity against HEK293T cells assessed as cell growth inhibition after 48 hrs by MTT assay. In kind it is cell-based. The conditions noted are these: Homo sapiens.
Data set [11] has as its system A549. Put plainly: Induction of apoptosis in human A549 cells assessed as viable cells at cytotoxic IC50 concentration after 24 hrs by Annexin V-FITC/propidium iodide dual staining based flow cytometry (reference value: 84.8%). It counts as functional.
The subject of data set [12] is A549. Put plainly: Induction of apoptosis in human A549 cells assessed as late apoptotic cells at cytotoxic IC50 concentration after 24 hrs by Annexin V-FITC/propidium iodide dual staining based flow cytometry (reference value: 1.6%). It counts as functional.
Data set [13] in a line: Selectivity index, ratio of IC50 for HEK293T cells to IC50 for human HeLa cells. The conditions noted are these: HEK293T cells versus HeLa cells, read-out: Ratio IC50. It counts as toxicity.
Data set [14] has as its system A549. The data set can be described thus: Inhibition of filamentous actin polymerization in human A549 cells assessed as reduction in F-actin extension at the periphery at cytotoxic IC50 concentration after 24 hrs by rhodamine-phalloidin/Hoechst 33242 double staining based fluorescent microscopy. In kind it is cell-based. Summed up: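 A549 cells (1×10^6/well) grown on coverslips 24 h, treated 24 h at IC50 concentration, PBS-washed, fixed in 4% paraformaldehyde. Stained with rhodamine-phalloidin for F-actin and Hoechst 33242 for nuclei, mounted in anti-fade, imaged by fluorescence microscopy at 20X; DMSO-treated cells as control.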

The nature of data set [15]: Selectivity index, ratio of IC50 for HEK293T cells to IC50 for human A549 cells. It counts as toxicity. The conditions noted are these: HEK293T cells versus A549 cells, read-out: Ratio IC50.
For data set [16], the system named is A549. The data set can be described thus: Induction of apoptosis in human A549 cells assessed as formation of fragmented nuclei at cytotoxic IC50 concentration after 24 hrs by Hoechst 33242-staining based fluorescent microscopy. In kind it is functional, cell-based. Summed up: as §1

As for `COc1cc(-c2nc3cc(/C=C4\SC(=O)N(Cc5cc(OC)c(OC)c(OC)c5)C4=O)ccc3[nH]2)ccc1OCC(C)C`, the result in the data set on A549 [1], in the data set on A549 [5], in the data set on A549 [6] and with A549 [16] was Active. The selectivity ratio amounted to 60.5 in [2]; 41.6 in data set [4]; 1.5 in [8]; 26.6 in [13]; 69.3 in data set [15]. In addition, the pIC50 in the data set with A549 [3] is 7.02; in the data set on HeLa it was 6.60; with PC-3, 6.96; with MDA-MB-231, 5.36; with HT-1080, 6.80; in the data set on HEK-293T, 5.18. The Activity in the data set with A549 [7] is listed as 3.7%; in the data set with A549 [9], 37.3%; in the data set with A549 [10], 21.9%; with A549 [11], 66.1%; in the data set on A549 [12], 8.3%. In addition, the inhibition entry with A549 [14] is “Active”.

The values are drawn from ChEMBL document CHEMBL4190240, “Conventional and microwave-assisted synthesis of new 1H-benzimidazole-thiazolidinedione derivatives: A potential anticancer scaffold” (Eur J Med Chem, 2017).
